Screens as filed in PubChem.
GalR3 antag – human GalR3 antagonism. 0.44% of 360,000 active. inhibition, % at 3 µM. HEK293 GalR3-CNG cAMP membrane potential fluorescence; galR3 body fused to GalR1 C-terminus. O60755;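 active means inhibition above the screen-wide average plus 3 SD, cut at about 13% in these data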;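 further: forskolin and galanin both at EC90 stimulate the cells; cAMP rise reported by CNG channel membrane potential dye signal; 0% = forskolin plus galanin with DMSO and 100% = forskolin alone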
Target sequence (O60755 1-299 limits assumed): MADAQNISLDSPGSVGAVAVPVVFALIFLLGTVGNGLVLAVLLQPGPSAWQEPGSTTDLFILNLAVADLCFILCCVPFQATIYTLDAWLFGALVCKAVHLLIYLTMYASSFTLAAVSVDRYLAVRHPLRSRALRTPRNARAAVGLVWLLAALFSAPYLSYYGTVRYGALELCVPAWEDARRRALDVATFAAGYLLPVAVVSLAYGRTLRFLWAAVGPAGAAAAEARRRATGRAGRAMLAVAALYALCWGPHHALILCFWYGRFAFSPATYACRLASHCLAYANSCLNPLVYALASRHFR
OX1R antag-1 – blocks the human orexin 1 receptor; CHO/OX1R cells, Fluo-8 calcium fluorescence, orexin A; inhibition, % at 5 µM; 0.43% of 330,000 active; AID 434989;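 active means inhibition above its plate's threshold, mean inhibition of all tested compounds on the plate plus 3 SD, cut at about 37% in these data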;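 further: 0% = orexin A challenge wells and 100% = SB-334867-A antagonist wells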
OX1R antag-2 – blocks the human orexin 1 receptor; O43613; OX1R-expressing cells, FRET antagonist read-out; inhibition, % at 6.6 µM; 1.8% of 330,000 active; AID 485270; in the data active means inhibition mostly above about 38%, no sharp cut-off; inactive means mostly below about 40%;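 further: 0% = agonist challenge alone and 100% = reference antagonist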
CHO parental Ca – counter-screen: ATP calcium response change in parental CHO cells; 0.63% of 330,000 active; AID 463079; inhibition, % at 5.6 µM; parental CHO-K1, ATP-induced calcium, Fluo-8 fluorescence;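 active means inhibition above that plate's mean sample inhibition plus 3 SD, cut at about 26% in these data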;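 further: 0% = ATP-challenged DMSO wells and 100% = DMSO wells without ATP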
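Measured by: calcium-sensitive Fluo-8 fluorescence / Test system: CHO parental line / Controls: ATP-challenged DMSO wells low, unchallenged DMSO wells high / Measure: % inhibition / Compound: single nominal dose of 5.6 µM per compound / Replicates: single well per compound, no replicates / Reagent: ATP as calcium-mobilizing challenge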
GPR7 antag – antagonists of human GPR7 (neuropeptides B/W receptor 1). 1.1% of 290,000 active. inhibition, % at 4.4 µM. AID 1861. GPR7-expressing cells, fluorescence antagonist assay; in the data active means inhibition above about 16%, passing the limit was not always enough;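 further: cells stimulated with the agonist NPW; 0% = agonist with vehicle and 100% = vehicle without agonist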
Target sequence (P48145 whole entry, looked up): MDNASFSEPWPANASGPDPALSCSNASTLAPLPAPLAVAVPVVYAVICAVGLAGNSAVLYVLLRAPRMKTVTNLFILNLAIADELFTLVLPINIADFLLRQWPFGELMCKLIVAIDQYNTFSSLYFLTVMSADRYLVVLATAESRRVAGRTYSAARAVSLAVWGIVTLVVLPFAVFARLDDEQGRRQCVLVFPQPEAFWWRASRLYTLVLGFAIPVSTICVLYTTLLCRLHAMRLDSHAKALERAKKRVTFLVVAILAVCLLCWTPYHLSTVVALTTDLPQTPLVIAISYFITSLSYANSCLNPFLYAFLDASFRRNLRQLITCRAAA
OX1R HTRF conf – OX1R (human) antagonism, HTRF confirmed; OX1R-expressing cells, HTRF antagonist assay; 49% of 1,800 active; inhibition, % at 6.6 µM; shares compounds with OX1R antag-2; in the data active means inhibition above about 55%;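 further: CHO cells expressing OX1R stimulated with orexin A at about EC80; 0% = agonist challenge alone and 100% = reference antagonist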
CHO-K1 HTRF – counter-screen for OX1R antagonists: effect in parental CHO-K1 cells | 48% of 1,800 active | HTRF counterscreen | inhibition, % at 6.6 µM | shares compounds with OX1R antag-2 | AID 493232; in the data active means inhibition above about 17%;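 further: 0% = agonist challenge with vehicle and 100% = vehicle alone without agonist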
An asterisk follows results filed as active; nt = not tested or not shown. An excerpt weighted towards active compounds, which were near 3.1% of everything screened.

SMILES | GalR3 antag | OX1R antag-1 | OX1R antag-2 | CHO parental Ca | GPR7 antag | OX1R HTRF conf | CHO-K1 HTRF
N=c1c(C(=O)NCc2ccccc2)cc2c(=O)n3ccccc3nc2n1Cc1ccco1 | -3.6 | -16.4 | 78.0* | -25.1 | 0.9 | 32.0 | 11.4
C=CCC1(CC=C)CCCN1C(=O)c1cc(COc2ccc(F)c(F)c2)on1 | -10.7 | -5.9 | 12.9 | 8.8 | 2.6 | nt | nt
CC(=O)N(C1=C(N2CCOCC2)C(=O)c2ccccc2C1=O)c1ccc(C(=O)O)cc1 | -6.5 | -8.7 | 125.0* | -10.3 | -7.1 | 98.1* | 86.0*
O=C(O)c1ccc(Nc2ncc([N+](=O)[O-])cc2[N+](=O)[O-])cc1 | -2.2 | -2.4 | 93.4* | -7.9 | -9.6 | 68.2* | 107.1*
COc1cc(C(O)c2nc(-c3cccs3)cs2)ccc1F (configuration not stated) | -2.5 | nt | nt | nt | nt | nt | nt
Cc1ccnc(N2C(=O)c3cccc4c([N+](=O)[O-])ccc(c34)C2=O)c1 | 9.8 | 11.6 | 107.4* | 8.7 | 13.2 | 47.9 | 72.8*
O=[N+]([O-])c1cc(-c2nc(-c3ccncc3)no2)cc([N+](=O)[O-])c1 | -13.4 | -30.8 | 77.9* | -0.5 | 2.8 | 71.9* | 63.1*
CCc1nccn1C(=O)c1cnn2c(C(F)F)cc(-c3ccc(C)cc3)nc12 | -2.9 | -0.7 | 46.7 | -12.8 | -11.0 | nt | nt
CC(=O)Nc1ccc2nc3ccccc3nc2c1 | -0.7 | -4.8 | 133.9* | -2.8 | -8.8 | 109.7* | 64.9*
Cc1ccc2nc(-c3ccco3)c(Cc3ccsc3)n2c1 | -5.1 | nt | nt | nt | nt | nt | nt
C[C@@H]1CNCCN1c1ccc(N2CCN(Cc3ccccc3)[C@@H](C)C2)c(C#N)c1 | -4.2 | nt | nt | nt | nt | nt | nt
CCOCCCNC(=O)CN1C(=O)/C(=C/c2ccccc2)Sc2ccccc21 | -4.5 | 12.2 | 81.0* | -14.2 | -6.2 | 87.2* | 9.0
COCCn1c(=N)c(C(=O)NCc2ccco2)cc2c(=O)n3ccccc3nc21 | -2.2 | -35.4 | 166.6* | -15.5 | -8.7 | 53.9 | 71.6*
Cc1c(C(=O)Nc2ccc3c(c2)OCCO3)oc2ccc(Br)cc12 | -4.6 | 31.1 | 82.1* | -16.6 | nt | 75.7* | 12.7
CCOc1ccc(Nc2oc(-c3ccco3)nc2C#N)cc1 | -5.2 | -8.9 | 21.9 | -4.9 | -4.8 | nt | nt
CC(=O)Nc1ccc2c(c1)C(=O)c1ccccc1C2=O | -4.1 | -5.5 | 102.2* | 0.4 | -2.9 | 69.8* | 39.4*
CCOc1cc(/C=C2\NC(=O)NC2=O)cc([N+](=O)[O-])c1O | -7.3 | -3.3 | 128.0* | -5.8 | -8.9 | 57.5* | 68.7*
C#CCOCCOCCOCCNc1nc(N2CCN(C(=O)[C@H](CCC(=O)O)n3cc(C(N)CC(C)C)nn3)CC2)nc(N2CCN(C(=O)[C@H](Cc3ccc(O)cc3)n3cc(C(N)CC(C)C)nn3)CC2)n1 (some centres not stated) | nt | -0.6 | 12.2 | 7.5 | -10.9 | nt | nt
COc1ccc(CCNC(=O)CSc2nnc3ccc(-c4ccccn4)nn23)cc1OC | -4.0 | -11.7 | 18.9 | 1.7 | nt | nt | nt
CC(=O)Nc1ccc2c(c1)c1ccccc1n2C(C)=O | -2.2 | -0.5 | 77.5* | -12.3 | 4.9 | 71.3* | 14.2
CCn1c(SCC(=O)Nc2nc3ccccc3s2)nc2c(c1=O)SC(C)C2 (configuration not stated) | -4.3 | 19.8 | 38.9 | 14.3 | -18.9 | nt | nt
CCOC1=C2CN(S(=O)(=O)c3ccc(C)cc3)CC[C@@H]2N(S(=O)(=O)c2ccc(C)cc2)[C@H](c2ccccc2)C1 | 3.6 | nt | nt | nt | nt | nt | nt
O=C1/C(=N\S(=O)(=O)c2cccs2)C([n+]2ccccc2)=C([O-])c2ccccc21 | -5.5 | -8.3 | 94.1* | -8.0 | -8.2 | 77.5* | 118.7*
COc1ccc(C(=O)Nc2cc(OC)cc3cccnc23)cc1 | -7.9 | 26.1 | 98.5* | -18.5 | 8.1 | 86.0* | 21.6*
CC(=O)Nc1ccc(NC(=O)C(C)OC(=O)CCCOc2ccc(Cl)c(C)c2)cc1 (configuration not stated) | -1.6 | 20.3 | 85.4* | -6.2 | -18.9 | 77.6* | 5.8
SMILES | GalR3 antag | OX1R antag-1 | OX1R antag-2 | CHO parental Ca | GPR7 antag | OX1R HTRF conf | CHO-K1 HTRF
Cc1ccc(/C=C2/Sc3ccccc3N(CC(=O)NCCCOC(C)C)C2=O)cc1 | -9.9 | 26.8 | 83.6* | -19.7 | -1.0 | 69.5* | 5.1
O=C(COC(=O)CNS(=O)(=O)c1ccccc1)Nc1ncc(Cl)cc1Cl | 1.4 | -10.3 | 6.6 | -15.2 | nt | nt | nt
CNC(=O)C12CCC(C)(c3nc4cc(C)c(C)cc4nc31)C2(C)C (configuration not stated) | -3.6 | -2.8 | 23.4 | -16.5 | -3.4 | nt | nt
Cc1cc(NC(=O)C(C)SCC(=O)N(C)CC(=O)Nc2ccccc2Br)no1 (configuration not stated) | -3.8 | -38.3 | 9.3 | -17.0 | nt | nt | nt
COc1ccc(C(=O)Nc2ccc3nc(C)sc3c2)cc1S(=O)(=O)N1CCOCC1 | 0.1 | nt | nt | nt | nt | nt | nt
O=C(O)c1cccc2c1C(=O)c1cccc3snc-2c13 | 4.1 | -5.3 | 88.1* | -11.1 | -14.6 | 54.8* | 78.3*
CCN(CC)CCNc1cc(C)nc2c1C(=O)C(=O)C=C2N1CCCCC1 | -1.5 | -19.6 | 82.5* | -18.4 | -7.4 | 46.7 | 75.6*
CCOCC(=O)Nc1cccc(-c2nc3cccnc3s2)c1C | nt | -23.5 | 0.4 | -10.1 | -10.5 | nt | nt
O=C(COc1ccc(F)cc1Br)NCc1nnc2ccccn12 | -3.7 | -0.3 | 1.9 | -13.5 | nt | nt | nt
Cc1ccc([C@@H]2CC=C(C(=O)O)[C@H](c3ccccc3F)N2S(=O)(=O)c2ccccc2C)cc1 | -7.7 | 29.6 | 78.4* | -10.2 | nt | 81.3* | 0.6
O=Cc1cn[nH]c1-c1ccccc1 | -6.2 | -8.3 | 24.1 | 22.8 | -12.8 | nt | nt
Cc1ccnc(N2C(=O)c3ccccc3C2=O)c1 | -9.4 | -7.7 | -8.8 | -3.7 | -7.7 | nt | nt
CC1CCN(CCCNC(=O)CN2C(=O)CSc3ccc(S(=O)(=O)N4CCOCC4)cc32)CC1 | -6.2 | 7.0 | 9.2 | 1.4 | -7.4 | nt | nt
CC(C)(C)n1[nH]c2c3c(ccc2c1=O)C(=O)c1ccccc1C3=O | -2.5 | -31.3 | 128.6* | -10.4 | -1.9 | 45.9 | 43.4*
COc1ccccc1NC(=O)c1nn(-c2cccc(C(F)(F)F)c2)ccc1=O | 0.1 | 12.3 | 81.8* | -6.0 | -2.7 | 66.1* | 5.3
N#CC1(NC(=O)COC(=O)c2cc([N+](=O)[O-])ccc2N2CCCC2)CCCCC1 | -4.4 | -23.2 | 11.6 | -5.3 | nt | nt | nt
COC(=O)C1=C(C)N(Cc2ccccc2C(F)(F)F)C(=NCc2cc(OC)c(OC)c(OC)c2)NC1c1ccc(Cl)cc1 (configuration not stated) | -3.1 | nt | nt | nt | nt | nt | nt
O=C(O)Cc1ccc(S(=O)(=O)N2CCCC2)s1 | -4.5 | 3.6 | 5.1 | -5.1 | nt | nt | nt
O=C(O)Cc1ccc(NC(=O)c2ccc3c(c2)C(=O)N(CC2CCCO2)C3=O)cc1 (configuration not stated) | 0.5 | -3.2 | 78.5* | -14.4 | 1.3 | 43.4 | 43.3*
CNc1ccccc1C(C)(C)c1cc(-c2cc(C)cc(C)c2)no1 | 2.4 | -34.5 | 9.8 | -8.4 | -13.0 | nt | nt
